# System: Fusarium verticillioides
# Assay: Antifungal activity against Fusarium moniliforme at 20 ug after 48 hrs by cup diffusion method
# Type: functional
# Conditions: read-out: IZ
# Method in brief: (§1)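 Cup diffusion on 9 cm plates seeded with 1 × 10⁶ cfu of fungi, with spores adjusted to at least 1 × 10⁶ cfu/ml in potato dextrose broth. Compound in DMF was placed in 5 mm agar cups and left 1 h to diffuse. Plates were incubated at 28 °C for 48 h and the inhibition zone read in mm. DMF was the negative control.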
row,Structure (SMILES),zone of inhibition at 20 µg/disc [mm]
1,Cc1ccc(C2=NOC(CO)CC2)cc1C (centres undefined),14.7
2,Cc1ccc(C2=NOC(C#N)CC2)cc1 (centres undefined),10.5
3,CCOC(=O)C1CCC(c2ccc3c(c2)CCC3)=NO1 (centres undefined),32.8
4,Cc1ccc(C2=NOC(C#N)CC2)cc1C (centres undefined),15.7

# System: Fusarium oxysporum
# Assay: Antifungal activity against Fusarium oxysporum at 20 ug after 48 hrs by cup diffusion method
# Type: functional
# Conditions: read-out: IZ
# Method in brief: as §1
row,Structure (SMILES),zone of inhibition at 20 µg/disc [mm]
1,Cc1ccc(C2=NOC(CO)CC2)cc1C (centres undefined),19.8
2,Cc1ccc(C2=NOC(C#N)CC2)cc1 (centres undefined),13.7
3,CCOC(=O)C1CCC(c2ccc3c(c2)CCC3)=NO1 (centres undefined),36.5
4,Cc1ccc(C2=NOC(C#N)CC2)cc1C (centres undefined),21.5

# System: Aspergillus flavus
# Assay: Antifungal activity against Aspergillus flavus after 48 hrs by cup diffusion method
# Type: functional
# Conditions: not given
row,MIC [µg/mL],Structure (SMILES)
1,35,Cc1ccc(C2=NOC(CO)CC2)cc1C (centres undefined)
2,35,Cc1ccc(C2=NOC(C#N)CC2)cc1 (centres undefined)
3,10,CCOC(=O)C1CCC(c2ccc3c(c2)CCC3)=NO1 (centres undefined)
4,20,Cc1ccc(C2=NOC(C#N)CC2)cc1C (centres undefined)

# System: Aspergillus niger
# Assay: Antifungal activity against Aspergillus niger after 48 hrs by cup diffusion method
# Type: functional
# Conditions: not given
row,MIC [µg/mL],Structure (SMILES)
1,30,Cc1ccc(C2=NOC(CO)CC2)cc1C (centres undefined)
2,40,Cc1ccc(C2=NOC(C#N)CC2)cc1 (centres undefined)
3,15,CCOC(=O)C1CCC(c2ccc3c(c2)CCC3)=NO1 (centres undefined)
4,20,Cc1ccc(C2=NOC(C#N)CC2)cc1C (centres undefined)

# System: Fusarium verticillioides
# Assay: Antifungal activity against Fusarium moniliforme after 48 hrs by cup diffusion method
# Type: functional
# Conditions: not given
row,MIC [µg/mL],Structure (SMILES)
1,35,Cc1ccc(C2=NOC(CO)CC2)cc1C (centres undefined)
2,30,Cc1ccc(C2=NOC(C#N)CC2)cc1 (centres undefined)
3,20,CCOC(=O)C1CCC(c2ccc3c(c2)CCC3)=NO1 (centres undefined)
4,15,Cc1ccc(C2=NOC(C#N)CC2)cc1C (centres undefined)

# System: Fusarium oxysporum
# Assay: Antifungal activity against Fusarium oxysporum after 48 hrs by cup diffusion method
# Type: functional
# Conditions: not given
row,MIC [µg/mL],Structure (SMILES)
1,25,Cc1ccc(C2=NOC(CO)CC2)cc1C (centres undefined)
2,25,Cc1ccc(C2=NOC(C#N)CC2)cc1 (centres undefined)
3,10,CCOC(=O)C1CCC(c2ccc3c(c2)CCC3)=NO1 (centres undefined)
4,15,Cc1ccc(C2=NOC(C#N)CC2)cc1C (centres undefined)

# System: Klebsiella pneumoniae
# Assay: Antibacterial activity against Klebsiella pneumoniae […] at 20 ug after 24 hrs by cup diffusion method
# Type: functional
# Conditions: read-out: IZ
# Method in brief: (§2)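 Agar cup diffusion. Plates of sterile medium in 9 cm dishes were seeded with 1 × 10⁵ cfu of bacteria, with the suspension adjusted to at least 1 × 10⁵ cfu/ml in nutrient broth. Compound in DMF was placed in 5 mm cups and pre-diffused for 1 h. Plates were incubated at 37 °C for 24 h and the inhibition zone measured in mm. DMF served as negative control.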
row,Structure (SMILES),zone of inhibition at 20 µg/disc [mm]
1,Cc1ccc(C2=NOC(CO)CC2)cc1C (centres undefined),17.7
2,Cc1ccc(C2=NOC(C#N)CC2)cc1 (centres undefined),16.7
3,CCOC(=O)C1CCC(c2ccc3c(c2)CCC3)=NO1 (centres undefined),13.5
4,Cc1ccc(C2=NOC(C#N)CC2)cc1C (centres undefined),19.8

# System: Escherichia coli
# Assay: Antibacterial activity against Escherichia coli MTCC 443 at 20 ug after 24 hrs by cup diffusion method
# Type: functional
# Conditions: MTCC 443, 24 h, read-out: IZ
# Method in brief: as §2
row,Structure (SMILES),zone of inhibition at 20 µg/disc [mm]
1,Cc1ccc(C2=NOC(CO)CC2)cc1C (centres undefined),13.7
2,Cc1ccc(C2=NOC(C#N)CC2)cc1 (centres undefined),11.5
3,CCOC(=O)C1CCC(c2ccc3c(c2)CCC3)=NO1 (centres undefined),10.7
4,Cc1ccc(C2=NOC(C#N)CC2)cc1C (centres undefined),15.5

# System: Pseudomonas aeruginosa
# Assay: Antibacterial activity against Pseudomonas aeruginosa MTCC 1688 at 20 ug after 24 hrs by cup diffusion method
# Type: functional
# Conditions: MTCC 1688, 24 h, read-out: IZ
# Method in brief: as §2
row,Structure (SMILES),zone of inhibition at 20 µg/disc [mm]
1,Cc1ccc(C2=NOC(CO)CC2)cc1C (centres undefined),12.8
2,Cc1ccc(C2=NOC(C#N)CC2)cc1 (centres undefined),12.7
3,CCOC(=O)C1CCC(c2ccc3c(c2)CCC3)=NO1 (centres undefined),13.4
4,Cc1ccc(C2=NOC(C#N)CC2)cc1C (centres undefined),15.2

# System: Staphylococcus aureus
# Assay: Antibacterial activity against Staphylococcus aureus MTCC 737 at 20 ug after 24 hrs by cup diffusion method
# Type: functional
# Conditions: MTCC 737, 24 h, read-out: IZ
# Method in brief: as §2
row,Structure (SMILES),zone of inhibition at 20 µg/disc [mm]
1,Cc1ccc(C2=NOC(CO)CC2)cc1C (centres undefined),14.8
2,Cc1ccc(C2=NOC(C#N)CC2)cc1 (centres undefined),23.5
3,CCOC(=O)C1CCC(c2ccc3c(c2)CCC3)=NO1 (centres undefined),18.7
4,Cc1ccc(C2=NOC(C#N)CC2)cc1C (centres undefined),21.5

# System: Escherichia coli
# Assay: Antibacterial activity against Escherichia coli MTCC 443 after 24 hrs by cup diffusion method
# Type: functional
# Conditions: MTCC 443, 24 h
row,MIC [µg/mL],Structure (SMILES)
1,25,Cc1ccc(C2=NOC(CO)CC2)cc1C (centres undefined)
2,25,Cc1ccc(C2=NOC(C#N)CC2)cc1 (centres undefined)
3,30,CCOC(=O)C1CCC(c2ccc3c(c2)CCC3)=NO1 (centres undefined)
4,25,Cc1ccc(C2=NOC(C#N)CC2)cc1C (centres undefined)

# System: Klebsiella pneumoniae
# Assay: Antibacterial activity against Klebsiella pneumoniae […] after 24 hrs by cup diffusion method
# Type: functional
# Conditions: not given
row,MIC [µg/mL],Structure (SMILES)
1,20,Cc1ccc(C2=NOC(CO)CC2)cc1C (centres undefined)
2,20,Cc1ccc(C2=NOC(C#N)CC2)cc1 (centres undefined)
3,25,CCOC(=O)C1CCC(c2ccc3c(c2)CCC3)=NO1 (centres undefined)
4,15,Cc1ccc(C2=NOC(C#N)CC2)cc1C (centres undefined)

# System: Pseudomonas aeruginosa
# Assay: Antibacterial activity against Pseudomonas aeruginosa MTCC 1688 after 24 hrs by cup diffusion method
# Type: functional
# Conditions: MTCC 1688, 24 h
row,MIC [µg/mL],Structure (SMILES)
1,25,Cc1ccc(C2=NOC(CO)CC2)cc1C (centres undefined)
2,20,Cc1ccc(C2=NOC(C#N)CC2)cc1 (centres undefined)
3,20,CCOC(=O)C1CCC(c2ccc3c(c2)CCC3)=NO1 (centres undefined)
4,15,Cc1ccc(C2=NOC(C#N)CC2)cc1C (centres undefined)

# System: Staphylococcus aureus
# Assay: Antibacterial activity against Staphylococcus aureus MTCC 737 after 24 hrs by cup diffusion method
# Type: functional
# Conditions: MTCC 737, 24 h
row,MIC [µg/mL],Structure (SMILES)
1,15,Cc1ccc(C2=NOC(CO)CC2)cc1C (centres undefined)
2,15,Cc1ccc(C2=NOC(C#N)CC2)cc1 (centres undefined)
3,20,CCOC(=O)C1CCC(c2ccc3c(c2)CCC3)=NO1 (centres undefined)
4,10,Cc1ccc(C2=NOC(C#N)CC2)cc1C (centres undefined)

# System: Aspergillus flavus
# Assay: Antifungal activity against Aspergillus flavus at 20 ug after 48 hrs by cup diffusion method
# Type: functional
# Conditions: read-out: IZ
# Method in brief: as §1
row,Structure (SMILES),zone of inhibition at 20 µg/disc [mm]
1,Cc1ccc(C2=NOC(CO)CC2)cc1C (centres undefined),8.66
2,Cc1ccc(C2=NOC(C#N)CC2)cc1 (centres undefined),7.5
3,CCOC(=O)C1CCC(c2ccc3c(c2)CCC3)=NO1 (centres undefined),28.5
4,Cc1ccc(C2=NOC(C#N)CC2)cc1C (centres undefined),12.2

# System: Aspergillus niger
# Assay: Antifungal activity against Aspergillus niger at 20 ug after 48 hrs by cup diffusion method
# Type: functional
# Conditions: read-out: IZ
# Method in brief: as §1
row,Structure (SMILES),zone of inhibition at 20 µg/disc [mm]
1,Cc1ccc(C2=NOC(CO)CC2)cc1C (centres undefined),10.7
2,Cc1ccc(C2=NOC(C#N)CC2)cc1 (centres undefined),6.83
3,CCOC(=O)C1CCC(c2ccc3c(c2)CCC3)=NO1 (centres undefined),26.7
4,Cc1ccc(C2=NOC(C#N)CC2)cc1C (centres undefined),11.7
